Redox H2O2 prof = compounds producing H2O2 with reducing agent – biochemical, NIH compound library profiling, artefact control for MLSCN library redox annotation, primary screen; DTT-dependent redox cycling H2O2, phenol red/HRP absorbance; 100% = 100 µM peroxide control, 0% = buffer; activation, % at 10 µM; 200,000 tested, 0.03% active;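 active = activation of at least 50% relative to the plate's high and low controls in the primary single-dose screen; inactive = activation below 50%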;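 also: compound incubated with DTT at 0.8 mM final as the reducing agent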
UBC9 SUMO inh = inhibitors of human SUMOylation (UBC9) | P63279 | HTRF SUMOylation assay, SAE1/SAE2 + UBC9, in vitro | inhibition, % at 35 µM | 290,000 tested, 0.36% active; in the data active = inhibition above about 50%, passing the limit was not always enough; inconclusive = no clear call, values can overlap the other calls
Target sequence (P63279 whole entry, looked up): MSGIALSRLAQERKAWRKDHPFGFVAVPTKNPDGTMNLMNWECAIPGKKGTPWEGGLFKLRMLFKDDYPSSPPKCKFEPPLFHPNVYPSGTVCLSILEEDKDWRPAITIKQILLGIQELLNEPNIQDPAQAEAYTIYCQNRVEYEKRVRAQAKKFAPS
GSTO1 inh = GSTO1 inhibition, counter-screen for RBBP9 inhibitors | recombinant GSTO1, activity-based probe fluorescence polarization | inhibition, % at 5.96 µM | 300,000 tested, 1.1% active;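 active = inhibition above the campaign mean inhibition plus 3 SD, cut at about 35% in these data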
Target sequence (P78417 whole entry, looked up): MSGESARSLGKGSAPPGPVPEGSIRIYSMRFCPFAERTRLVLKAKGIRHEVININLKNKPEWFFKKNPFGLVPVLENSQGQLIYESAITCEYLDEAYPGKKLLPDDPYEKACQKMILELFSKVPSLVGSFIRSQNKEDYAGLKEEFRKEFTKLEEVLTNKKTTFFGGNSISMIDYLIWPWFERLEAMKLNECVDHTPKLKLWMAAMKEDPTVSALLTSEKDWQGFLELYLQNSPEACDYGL
Apaf1 inhib = inhibitors of human Apaf-1 apoptosome; AID 489030; reconstituted apoptosome caspase-3 activity, DEVD-Rh110 fluorescence; O14727; 330,000 tested, 0.71% active; inhibition, % at 20 µM; active = inhibition of at least 40% at 20 µM
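System: Apoptosome proteins | Medium: Hepes pH 7.5 with detergent and BSA | Also added: Cytochrome c trigger plus (Z-DEVD)2-Rh110 caspase-3 substrate | Incubation: 30 min compound preincubation, 50 min activation, room temperature | Detection: Rhodamine 110 fluorescence at Ex 480/Em 540 nm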
HKDC1 inhibitor = inhibitors of human hexokinase HKDC1. AID 493160. 340,000 tested, 0.16% active. inhibition, % at 20 µM. recombinant HKDC1, G6PDH/diaphorase resazurin coupled fluorescence. Q2TB90;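 active = inhibition above about 35% when tested at 20 µM, limit read from the data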
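Incubation: 90 min at room temperature in dark / Material: recombinant HKDC1 (HK5) hexokinase enzyme, produced in-house / Quantity: enzyme 5 µg/mL final / Compound: one dose of 20 µM, 1% DMSO / Reagent: glucose and ATP substrates / Buffer or medium: Tris pH 8.0 buffer with MgCl2, Tween-20, BSA, BME / Technique: resorufin fluorescence at 613 nm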
GSTO1 inh conf = GSTO1 (human) inhibition, confirmation; 2,400 tested, 54% active; inhibition, % at 5.96 µM; recombinant GSTO1, probe fluorescence polarization; AID 2176; shares compounds with GSTO1 inh;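 active = inhibition above the primary screen's cutoff, its mean inhibition plus 3 SD, cut at about 35% in these data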;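 also: loss of polarization as inhibitors block binding of rhodamine sulfonate ester activity probe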
Numbers stand for hits. Sampled rows, rich in hits. Any-hit rate of the full collection: about 1.4%.

Screening CN(C)c1ccc(NC2=C(Cl)C(=O)c3ccccc3C2=O)cc1 returned Redox H2O2 prof inactive, UBC9 SUMO inh inactive, GSTO1 inh 94, Apaf1 inhib 43, HKDC1 inhibitor inactive and GSTO1 inh conf 89.
For O=C(O)c1cc(/C=N\O)ccc1OCc1ccccc1 the results were Redox H2O2 prof inactive, UBC9 SUMO inh inactive, GSTO1 inh inactive, Apaf1 inhib inactive and HKDC1 inhibitor inactive.
NC(=O)[C@@H]1CC2(CC(c3cccc(NC(=O)[C@H]4CCC(=O)N4)c3)=NO2)CN1C(=O)c1ccc(Cl)cc1 (some centres not stated) was read as UBC9 SUMO inh inactive, GSTO1 inh inactive, Apaf1 inhib inactive and HKDC1 inhibitor inactive.
`CC(=O)Oc1ccc(OC(C)=O)c(SCCCCCN2CCOCC2)c1` gave Redox H2O2 prof inactive, UBC9 SUMO inh inactive, GSTO1 inh 79, Apaf1 inhib inactive, HKDC1 inhibitor inactive and GSTO1 inh conf inactive.
Screening O=C(NCc1ccccn1)c1ccc(NS(=O)(=O)c2cccc(Cl)c2)cc1 returned UBC9 SUMO inh inactive, Apaf1 inhib inactive and HKDC1 inhibitor inactive.
Cc1cc(NC(=O)CSc2nnc(C)n2-c2ccccc2C)no1 was read as Redox H2O2 prof inactive, UBC9 SUMO inh inactive, GSTO1 inh inactive, Apaf1 inhib inactive and HKDC1 inhibitor inactive.
`Cc1ccc(Sc2ccc(NC(=O)CCl)cc2)c(C)c1` gave Redox H2O2 prof inactive, UBC9 SUMO inh inactive, GSTO1 inh 78, Apaf1 inhib inactive, HKDC1 inhibitor inactive and GSTO1 inh conf 89.
COc1cc(-c2cc(=O)c3c(O)c(OC)c(OC)c(O)c3o2)ccc1O was read as Redox H2O2 prof inactive, UBC9 SUMO inh inactive, GSTO1 inh 41, Apaf1 inhib inactive, HKDC1 inhibitor inactive and GSTO1 inh conf inactive.
`C=CCNC(=O)COc1ccc(Br)cc1Cl` gave Redox H2O2 prof inactive, UBC9 SUMO inh inactive, GSTO1 inh 66, Apaf1 inhib inactive, HKDC1 inhibitor inactive and GSTO1 inh conf inactive.
COc1ccc(NC(=O)CCCc2nnc3n(C)c(=O)c4sccc4n23)cc1 was read as UBC9 SUMO inh inactive, GSTO1 inh inactive, Apaf1 inhib inactive and HKDC1 inhibitor inactive.
`C=CCSC1=N/C(=C\C=C\c2ccco2)C(=O)S1` gave Redox H2O2 prof inactive, UBC9 SUMO inh inactive, GSTO1 inh 45, Apaf1 inhib inactive, HKDC1 inhibitor inactive and GSTO1 inh conf inactive.
For Cc1c(NS(=O)(=O)c2cc(C(=O)NCc3cccc(Cl)c3)ccc2Cl)c(=O)n(-c2ccccc2)n1C the results were HKDC1 inhibitor inactive.
CCCCOP(=O)(OCCCC)C1(NS(=O)(=O)c2ccccc2)C=CC(=O)c2ccccc21 (configuration not stated) was read as Redox H2O2 prof inactive, UBC9 SUMO inh inactive, GSTO1 inh 50, Apaf1 inhib inactive, HKDC1 inhibitor inactive and GSTO1 inh conf inactive.
For Nc1ccc(C(=O)N(CCO)CCO)cc1 the results were Redox H2O2 prof inactive, UBC9 SUMO inh inactive, GSTO1 inh inactive, Apaf1 inhib inactive and HKDC1 inhibitor inactive.
`Nc1cccc(C(=O)NCCNC(=O)c2cccc(N)c2)c1` gave UBC9 SUMO inh inactive, GSTO1 inh inactive, Apaf1 inhib inactive and HKDC1 inhibitor inactive.
`COc1ccc(-n2[nH]c(C)cc2=O)cc1` gave Redox H2O2 prof inactive, UBC9 SUMO inh inactive, GSTO1 inh 59, Apaf1 inhib inactive, HKDC1 inhibitor inactive and GSTO1 inh conf inactive.
CCOC(=O)c1nn2c(C(F)(F)F)cc(-c3ccc(OC)cc3)nc2c1Br was read as UBC9 SUMO inh inactive, GSTO1 inh inactive, Apaf1 inhib inactive and HKDC1 inhibitor inactive.
Screening Cc1cc(Br)cc2c1NC(=O)C2(O)CC(=O)c1ccco1 (configuration not stated) returned Redox H2O2 prof inactive, UBC9 SUMO inh inactive, GSTO1 inh inactive, Apaf1 inhib inactive and HKDC1 inhibitor inactive.
For CC[n+]1ccc(/C=C/c2ccc(N(C)C)cc2)c2ccccc21 the results were Redox H2O2 prof inactive, UBC9 SUMO inh inactive and HKDC1 inhibitor inactive.
COC(=O)c1[nH]c(=O)c2ccccc2c1OCc1ccccc1 was read as Redox H2O2 prof inactive, UBC9 SUMO inh inactive, GSTO1 inh inactive, Apaf1 inhib inactive and HKDC1 inhibitor inactive.
For C/C(=C\C(=O)c1cccnc1)Nc1ccc(O)cc1 the results were Redox H2O2 prof inactive, UBC9 SUMO inh inconclusive, GSTO1 inh 38, Apaf1 inhib inactive, HKDC1 inhibitor inactive and GSTO1 inh conf inactive.
Screening COc1ccc(NS(=O)(=O)c2cccc(C(=O)NNC(=O)c3ccccc3O)c2)cc1 returned GSTO1 inh 47, Apaf1 inhib inactive, HKDC1 inhibitor inactive and GSTO1 inh conf inactive.
Screening O=C(c1ccc2c(Cl)c3c(nc2c1)CCCC3)N1CCN(c2ccc(F)cc2)CC1 returned Redox H2O2 prof inactive, UBC9 SUMO inh inactive, GSTO1 inh inactive, Apaf1 inhib inactive and HKDC1 inhibitor inactive.
`O=c1oc2cc(O)ccc2c2ccccc12` gave Redox H2O2 prof inactive, UBC9 SUMO inh inactive, GSTO1 inh inactive, Apaf1 inhib inactive and HKDC1 inhibitor inactive.
Screening O=C(CN1CCN(C(=O)C2CCCO2)CC1)Nc1ccc(Br)cc1 (configuration not stated) returned UBC9 SUMO inh inactive, GSTO1 inh inactive, Apaf1 inhib inactive and HKDC1 inhibitor inactive.
For Cc1ccc(-c2nc3cc(C)ccc3o2)cc1 the results were Redox H2O2 prof inactive, UBC9 SUMO inh inactive, GSTO1 inh inactive, Apaf1 inhib inactive and HKDC1 inhibitor inactive.
`COC(=O)/C(=C/Nc1ccccc1)[N+](=O)[O-]` gave Redox H2O2 prof inactive, UBC9 SUMO inh inactive, GSTO1 inh inactive, Apaf1 inhib inactive and HKDC1 inhibitor inactive.
Screening COc1ccc(NC(=O)[C@@H](NC(N)=O)C(C)C)cc1Cl returned Redox H2O2 prof inactive, UBC9 SUMO inh inactive, GSTO1 inh inactive, Apaf1 inhib inactive and HKDC1 inhibitor inactive.
Screening CN(C)c1ccc(O)c2c1CC1CC3C(N(C)C)C(=O)C(C(N)=O)=C(O)[C@@]3(O)C(=O)C1=C2O (some centres not stated) returned GSTO1 inh 48, Apaf1 inhib inactive, HKDC1 inhibitor inactive and GSTO1 inh conf inactive.
Screening CCOC(=O)Cc1csc(NC(=O)NC2(C(F)(F)F)Oc3ccc(Cl)cc3O2)n1 (configuration not stated) returned Redox H2O2 prof inactive, UBC9 SUMO inh inactive, GSTO1 inh 45, Apaf1 inhib inactive, HKDC1 inhibitor inactive and GSTO1 inh conf inactive.
For N#CCCN(CCC#N)C(=O)C1c2ccccc2Oc2ccccc21 the results were UBC9 SUMO inh inactive, GSTO1 inh 52, Apaf1 inhib inactive, HKDC1 inhibitor inactive and GSTO1 inh conf inactive.
Screening Nc1nnc(/C=C/c2ccccc2Cl)s1 returned UBC9 SUMO inh inactive, GSTO1 inh inactive, Apaf1 inhib inactive and HKDC1 inhibitor inactive.

Bioassay records: PubChem BioAssay, several laboratories
